The IC50 is the concentration that inhibits the measured activity by half. The term inhibition denotes the drop in the measured response relative to a control, in per cent. For orientation: Tmax means the time at which the peak concentration occurs. Usually Cmax stands for the maximum level reached in the sampled fluid or tissue. A word on the AUC(0-t): it is exposure summed from dosing to a finite time, without extrapolation to infinity.

Experimental findings from ChEMBL document CHEMBL4811250, “Discovery and Optimization of 2H-1λ2-Pyridin-2-one Inhibitors of Mutant Isocitrate Dehydrogenase 1 for the Treatment of Cancer” (J Med Chem, 2021) are described below.

Values joined by “and” are separate entries in the source; they are usually repeats but may differ in a detail not shown here. Identical values can stand only once.

The target of series [1] is Isocitrate dehydrogenase [NADP] cytoplasmic (Homo sapiens, UniProt O75874, R132H). The series is described as follows: Inhibition of IDH1 R132H mutant (unknown origin) assessed as reduction in NADPH consumption using alpha-KG as substrate incubated for 5 mins by diaphorase/resazurin-coupled system. Background: Resazurin is reduced to fluorescent resorufin, in cell work by metabolically active cells.
Sequence of Isocitrate dehydrogenase [NADP] cytoplasmic (Homo sapiens, UniProt O75874, R132H) (O75874 2-414 R132H limits assumed): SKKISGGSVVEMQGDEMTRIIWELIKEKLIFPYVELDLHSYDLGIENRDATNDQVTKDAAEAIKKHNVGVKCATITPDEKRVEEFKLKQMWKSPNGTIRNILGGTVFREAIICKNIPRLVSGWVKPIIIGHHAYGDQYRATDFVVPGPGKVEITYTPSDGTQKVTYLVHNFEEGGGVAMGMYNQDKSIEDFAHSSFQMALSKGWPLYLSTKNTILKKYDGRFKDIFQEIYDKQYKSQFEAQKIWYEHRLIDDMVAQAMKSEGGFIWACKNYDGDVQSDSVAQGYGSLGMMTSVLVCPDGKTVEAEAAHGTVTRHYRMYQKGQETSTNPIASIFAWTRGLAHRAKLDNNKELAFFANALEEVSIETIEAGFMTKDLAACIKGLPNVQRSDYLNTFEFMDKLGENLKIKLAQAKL

Series [2] deals with Isocitrate dehydrogenase [NADP] cytoplasmic (Homo sapiens), O75874 [R132H]. Briefly: Inhibition of IDH1 R132H mutant (unknown origin) assessed as reduction in NADPH consumption using alpha-KG as substrate at 38 uM incubated for 5 mins by diaphorase/resazurin-coupled system relative to control.
Sequence of Isocitrate dehydrogenase [NADP] cytoplasmic (Homo sapiens), O75874 [R132H] (O75874 whole entry R132H): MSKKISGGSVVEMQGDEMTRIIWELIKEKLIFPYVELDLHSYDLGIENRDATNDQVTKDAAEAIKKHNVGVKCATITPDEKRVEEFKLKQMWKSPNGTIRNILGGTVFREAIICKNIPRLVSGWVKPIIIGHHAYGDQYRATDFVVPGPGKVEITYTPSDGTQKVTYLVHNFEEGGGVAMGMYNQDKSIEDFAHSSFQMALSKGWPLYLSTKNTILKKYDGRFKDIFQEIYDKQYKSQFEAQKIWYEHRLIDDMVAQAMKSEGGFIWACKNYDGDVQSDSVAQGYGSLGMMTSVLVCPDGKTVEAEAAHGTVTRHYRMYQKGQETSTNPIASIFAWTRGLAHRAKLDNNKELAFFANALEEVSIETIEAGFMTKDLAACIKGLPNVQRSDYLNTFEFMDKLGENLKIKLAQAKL
Series [3] has as its target Isocitrate dehydrogenase [NADP] cytoplasmic (Homo sapiens, UniProt O75874, R132C). The series is described as follows: Inhibition of IDH1 R132C mutant (unknown origin) assessed as reduction in NADPH consumption using alpha-KG as substrate incubated for 5 mins by diaphorase/resazurin-coupled system.
In series [4] the test system is Isocitrate dehydrogenase [NADP] cytoplasmic (Homo sapiens), O75874 [R132C]. The series is described as follows: Inhibition of IDH1 R132C mutant (unknown origin) assessed as reduction in NADPH consumption using alpha-KG as substrate at 38 uM incubated for 5 mins by diaphorase/resazurin-coupled system relative to control.
Sequence of Isocitrate dehydrogenase [NADP] cytoplasmic (Homo sapiens), O75874 [R132C] (O75874 whole entry R132C): as the sequence (O75874 whole entry R132H) above, with H132C counted along it
Series [5] is described as follows: Metabolic stability in rat liver microsomes assessed as half life incubated for 15 mins by high resolution LC/MS analysis. It is filed as ADME, Microsome. The following applies: 0.25 h. The method, boiled down:
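Rat liver microsomes (0.5 mg/mL protein) with 1.0 μM compound and NADPH regenerating system in 100 mM phosphate pH 7.4, 15 min at 37 °C. Quenched with acetonitrile containing albendazole internal standard. Percent remaining measured by high-resolution LC/MS.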
In general terms: Liver microsomes are a subcellular fraction often used to study metabolism.

Series [6] is described as follows: Permeability of compound at pH 7.4 by PAMPA assay. Format: ADME. To be noted: for Papp: read-out: permeability. The method, boiled down:
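Stirring double-sink PAMPA using a lipid/dodecane membrane tuned for GI passive permeability, pH 7.4 on donor and acceptor sides. Compound at 0.05 mM (0.5% DMSO), 30 min permeation at room temperature with donor stirring. Donor and acceptor concentrations read by UV plate reader.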
(PAMPA measures passive passage across an artificial lipid membrane.)

Series [7] in a line: Kinetic solubility of the compound in pH 7.4 phosphate buffer measured after 6 hrs by UV spectroscopy. Format: physicochemical. The following applies: read-out: Kinetic_solubility.
The test system of series [8] is Isocitrate dehydrogenase [NADP] cytoplasmic (Homo sapiens), O75874 [R132H]. Briefly: Inhibition of IDH1 R132H mutant (unknown origin) expressed in human U87 cells assessed as R-2-hydroxyglutarate production at 100 nM after 48 hrs by LC-MS analysis. Format: cell-based. Also noted: scale not given: the % may be the effect or the level left. A digest of the protocol:
(§1)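 U87-R132H cells (8000/well, DMEM high glucose, 10% FBS) were seeded, cultured overnight at 37 °C and 5% CO2, then given compound or DMSO. After 48 h, 2-HG secreted into the medium was measured by RapidFire LC-MS. Cell viability was checked by CellTiter-Glo.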

Series [9] has the same test system. The series is described as follows: Inhibition of IDH1 R132H mutant (unknown origin) expressed in human U87 cells assessed as R-2-hydroxyglutarate production at 500 nM after 48 hrs by LC-MS analysis. Format: cell-based. Also noted: scale not given: the % may be the effect or the level left. A digest of the protocol: as §1
A short description of series [10]: Tmax in CD1 mouse brain at 30 mg/kg, po measured up to 24 hrs by LC-MS/MS analysis. Format: ADME, organism-based. A digest of the protocol: (§2)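 Fed male CD1 mice (6–8 weeks, ~25–30 g) given a single 30 mpk oral dose as a 3 mg/mL solution in 20% PEG300, 40% Solutol solution (30% w/w in water), 40% DI water. Plasma (heparin-Na, heart puncture) and whole brain taken from N=3 mice per time point, 15 min to 24 h. LC/MS/MS quantitation gave Tmax, Cmax and AUC.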

Series [11] is described as follows: Cmax in CD1 mouse brain at 30 mg/kg, po measured up to 24 hrs by LC-MS/MS analysis. Format: ADME, organism-based. Also on record: route oral, dose 30 mg/kg, time <=24. A digest of the protocol:
as §2

The nature of series [12]: AUClast in CD1 mouse brain at 30 mg/kg, po measured up to 24 hrs by LC-MS/MS analysis. The following applies: in vivo. It is filed as ADME, organism-based. A digest of the protocol: as §2
Series [13] in a line: Ratio of AUClast in plasma to brain in CD1 mouse at 30 mg/kg, po measured up to 24 hrs by LC-MS/MS analysis. The following applies: in vivo. Format: ADME, organism-based. A digest of the protocol:
as §2

Series [14] is described as follows: Ratio of Cmax in plasma to brain in CD1 mouse at 30 mg/kg, po measured up to 24 hrs by LC-MS/MS analysis. Format: ADME, organism-based. To be noted: in vivo. A digest of the protocol: as §2
Series [15] in a line: Tmax in CD1 mouse plasma at 30 mg/kg, po measured up to 24 hrs by LC-MS/MS analysis. Format: ADME, organism-based. The method, boiled down:
as §2

Series [16] is described as follows: Cmax in CD1 mouse plasma at 30 mg/kg, po measured up to 24 hrs by LC-MS/MS analysis. It is filed as ADME, organism-based. Also noted: route oral, dose 30 mg/kg, time <=24. The method, boiled down:
as §2

Series [17] can be described thus: AUClast in CD1 mouse plasma at 30 mg/kg, po measured up to 24 hrs by LC-MS/MS analysis. Format: ADME, organism-based. Also noted: route oral, dose 30 mg/kg, time <=24. The method, boiled down: as §2
Series [18] in a line: Drug level in human U87MG cells expressing IDH1 R132H mutation transfected in NCr mouse plasma at 30 mg/kg, po measured after 24 hrs by LC-MS/MS analysis. It is filed as ADME, organism-based, U-87MG ATCC. The following applies: read-out: Drug uptake. A digest of the protocol: (§3)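 Mice bearing subcutaneous U87MG glioblastoma cells carrying IDH1 R132H (1 x 10^7 cells/mouse) were staged at ~200 mg and randomized. Each received a single oral 30 mg/kg dose; vehicle was 10% NMP, 40% PEG300, 25% [30% Solutol in water], 25% DI water. K2EDTA blood and tumors were taken under isoflurane from 4 mice per group at 1–48 h. Drug was quantified by validated LC-MS/MS.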

A short description of series [19]: Drug level in human U87MG cells expressing IDH1 R132H mutation transfected in NCr mouse plasma at 30 mg/kg, po measured after 36 hrs by LC-MS/MS analysis. Format: ADME, organism-based, U-87MG ATCC. The following applies: read-out: Drug uptake. The method, boiled down:
as §3

Series [20] in a line: Drug level in human U87MG cells expressing IDH1 R132H mutation transfected in NCr mouse plasma at 30 mg/kg, po measured after 48 hrs by LC-MS/MS analysis. It is filed as ADME, organism-based, U-87MG ATCC. To be noted: read-out: Drug uptake. The method, boiled down:
as §3

Sequence of Isocitrate dehydrogenase [NADP] cytoplasmic (Homo sapiens, UniProt O75874, R132C) (O75874 2-414 R132C limits assumed): as the sequence (O75874 2-414 R132H limits assumed) above, with H131C counted along it

With `CCc1cccc(CC)c1-n1c(C=C(C)C)c(C(=O)N2CCNCC2)cc(-c2nc(-c3ccc(Cl)cc3)cs2)c1=O`, the values for the IC50 in series [1] and in [3] were 44 nM and 58 nM, respectively. The inhibition in series [2] is 101%; in [4], 97%. The t1/2 in [5] is reported as 14 min. Moreover, the Papp in [6] turned out to be 225 ×10⁻⁶ cm/s. Moreover, the solubility kinetic at 6 h in [7] was under 1 µg/mL. The Activity in [8] was 13%; in series [9] it was 16%.

`CCc1cccc(CC)c1-n1c(CC(C)C)c(C(=O)N2CCNCC2)cc(-c2nc(-c3ccc(Cl)cc3)cs2)c1=O`: the figures for the IC50 in [1] and in series [3] were 110 nM and 120 nM, respectively. Also, the inhibition stood at 98% in series [2] and 83% in series [4]. The t1/2 in series [5] was 17 min. The Papp in series [6] is 16 ×10⁻⁶ cm/s. In addition, the solubility kinetic at 6 h in [7] is under 1 µg/mL. The Activity was 33% in series [8] and 12% in series [9].

Regarding `CCc1cccc(CC)c1-n1c(C=C(C)C)c(C(=O)N2CCNCC2C)cc(-c2nc(-c3ccc(Cl)cc3)cs2)c1=O` (stereo not drawn), the values for the IC50 in series [1] and in [3] were 39 nM and 53 nM, respectively. Also, in series [5], the t1/2 is listed as 17 min. Also, the Papp in series [6] was found to be 40 ×10⁻⁶ cm/s. In series [7], the solubility kinetic at 6 h is under 1 µg/mL. Further, the figures for the Activity in series [8] and in series [9] were 14% and 11%, respectively.

`CCc1cccc(CC)c1-n1c(C=C(C)C)c(C(=O)N2C[C@H]3CC[C@@H](C2)N3)cc(-c2nc(-c3ccc(Cl)cc3)cs2)c1=O`: the values for the IC50 in series [1] and in series [3] were 94 nM and 60 nM, respectively. For the same compound, the t1/2 in series [5] is over 30 min. Moreover, the Papp in series [6] was found to be 89 ×10⁻⁶ cm/s. In addition, the solubility kinetic at 6 h in series [7] is under 1 µg/mL. Moreover, the Activity in series [8] is 11%; in [9], 10%.

Consider `CCc1ccc(Cl)cc1-n1c(C=C(C)C)c(C(=O)N2CCNCC2)cc(-c2nc(-c3ccc(Cl)cc3)cs2)c1=O`, for which, in series [5], the t1/2 is over 30 min. For the same compound, the permeability in series [6] is 255 10^-6 cm/s and 434 10^-6 cm/s. The solubility kinetic at 6 h in series [7] is under 1 µg/mL. Moreover, the Activity in series [8] was determined as 5.9%; in series [9], 4.1%. Further, the Tmax in series [10] came to 6 h; in [15], 4 h. In addition, the Cmax in [11] was 595 ng/g; in [16], 2010 ng/mL. This compound displayed an AUClast in [12] of 7000 ng·h/g. Moreover, the “Ratio AUC” value in series [13] was found to be 3.52. The Ratio in [14] was determined as 3.68. In series [17], this compound returned an AUC(0-t) at 24 h of 24400 ng·h/mL. For the same compound, in [18], the concentration at 24 h is 9.5 µM. Further, in series [19], the concentration at 36 h was 7.2 µM. In addition, the concentration at 48 h in [20] came out at 6.8 µM.
